Measurements taken from ChEMBL document CHEMBL4616673 (J Med Chem, 2020).
Converted amounts (≈) assume the structure as drawn. The source made the active and inactive calls. No cut-off for these calls is given here.

Assays:
[1] = test system: HCT-116; experiment: Antiproliferative activity against human HCT116 cells assessed as reduction in cell viability measured after 48 hrs by MTT assay; assay type: functional, cell-based
[2] = Solubility of the compound in PBS; assay type: physicochemical
[3] = test system: A549; experiment: Antiproliferative activity against human A549 cells assessed as reduction in cell viability measured after 48 hrs by MTT assay; assay type: functional, cell-based
[4] = test system: NAMALVA; experiment: Antiproliferative activity against human NAMALWA cells assessed as reduction in cell viability measured after 48 hrs by MTT assay; assay type: functional, cell-based
[5] = test system: Raji; experiment: Induction of apoptosis in human Raji cells assessed as necrotic cells at 0.25 uM measured after 48 hrs by Annexin V-FITC staining based flow cytometry (reference value: 0.12 to 0.15 %); assay type: functional
[6] = test system: Raji; experiment: Induction of ROS generation in human Raji cells assessed as increase in ROS level measured after 24 hrs by DHE dye based fluorescence microplate reader assay; assay type: functional, cell-based
In short: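 Raji cells treated 24 h, harvested, stained with 10 μM DHE in pre-warmed PBS for 15 min in the dark. Fluorescence read on a plate reader at ex 510/em 600 nm. Mean ± SD.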

[7] = test system: Raji; experiment: Induction of apoptosis in human Raji cells assessed as necrotic cells at 1 uM measured after 48 hrs by Annexin V-FITC staining based flow cytometry (reference value: 0.12 to 0.15 %); assay type: functional
[8] = test system: Raji; experiment: Induction of apoptosis in human Raji cells assessed as early apoptotic cells at 0.25 uM measured after 48 hrs by Annexin V-FITC staining based flow cytometry (reference value: 2.12 to 2.15 %); assay type: functional
[9] = test system: Raji; experiment: Induction of apoptosis in human Raji cells assessed as live cells at 0.5 uM measured after 48 hrs by Annexin V-FITC staining based flow cytometry (reference value: 96.46 to 96.71 %); assay type: functional
[10] = test system: Raji; experiment: Induction of mitochondrial membrane potential loss in human Raji cells measured after 48 hrs by TMRM staining based fluorescence assay; assay type: functional, cell-based
In short: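 Raji cells treated 48 h (CCCP as positive control), washed in PBS. Incubated with TMRM at 100 nM final for 15 min at 37 °C, fluorescence read at ex 510/em 580 nm. Mean ± SD.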

[11] = test system: MCF7; experiment: Antiproliferative activity against human MCF7 cells assessed as reduction in cell viability measured after 48 hrs by MTT assay; assay type: functional, cell-based
[12] = test system: HeLa; experiment: Antiproliferative activity against human HeLa cells assessed as reduction in cell viability measured after 48 hrs by MTT assay; assay type: functional, cell-based
[13] = test system: Raji; experiment: Antiproliferative activity against human Raji cells assessed as inhibition of cell proliferation at 0.156 to 1.250 uM measured after 48 hrs in presence of uridine by MTT assay; assay type: functional, cell-based
In short: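 Raji cells (ATCC; 10% FBS medium, 37 °C, 5% CO2) seeded at 2-10 × 10^3 cells/well, grown 24 h, then exposed to compound with or without uridine (500 μM) for 48 h. MTT added for 2-4 h; formazan dissolved in 20% acidified SDS overnight; absorbance read at 570 nm. Mean ± SD.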

[14] = test system: Raji; experiment: Antiproliferative activity against human Raji cells assessed as reduction in cell viability measured after 48 hrs by MTT assay; assay type: functional, cell-based
[15] = test system: Raji; experiment: Induction of apoptosis in human Raji cells assessed as live cells at 0.25 uM measured after 48 hrs by Annexin V-FITC staining based flow cytometry (reference value: 96.46 to 96.71 %); assay type: functional
[16] = target: Dihydroorotate dehydrogenase (quinone), mitochondrial (Homo sapiens, UniProt Q02127); experiment: Inhibition of human DHODH using dihydroorotate as substrate and CoQ10 as co-substrate preincubated for 30 mins followed by substrate addition by DCIP coupled microplate reader assay
[17] = test system: Raji; experiment: Induction of apoptosis in human Raji cells assessed as early apoptotic cells at 1 uM measured after 48 hrs by Annexin V-FITC staining based flow cytometry (reference value: 2.12 to 2.15 %); assay type: functional
[18] = test system: Raji; experiment: Induction of apoptosis in human Raji cells assessed as live cells at 1 uM measured after 48 hrs by Annexin V-FITC staining based flow cytometry (reference value: 96.46 to 96.71 %); assay type: functional
[19] = test system: Raji; experiment: Cell cycle arrest in human Raji cells assessed as accumulation at S phase at 0.5 uM measured after 24 hrs by propidium iodide/RNase staining based flow cytometry (reference value: 52%); assay type: functional
[20] = test system: Raji; experiment: Induction of apoptosis in human Raji cells assessed as necrotic cells at 0.5 uM measured after 48 hrs by Annexin V-FITC staining based flow cytometry (reference value: 0.12 to 0.15 %); assay type: functional
[21] = test system: K562; experiment: Antiproliferative activity against human K562 cells assessed as reduction in cell viability measured after 48 hrs by MTT assay; assay type: functional, cell-based
[22] = test system: A-375; experiment: Antiproliferative activity against human A375 cells assessed as reduction in cell viability measured after 48 hrs by MTT assay; assay type: functional, cell-based
[23] = test system: Raji; experiment: Induction of apoptosis in human Raji cells assessed as early apoptotic cells at 0.5 uM measured after 48 hrs by Annexin V-FITC staining based flow cytometry (reference value: 2.12 to 2.15 %); assay type: functional
[24] = Stability of the compound in pH 9 buffer assessed as decrease in compound concentration at 0.01 mg/ml measured up to 24 hrs by LC-MS analysis; assay type: physicochemical; conditions: read-out: Drug degradation
In short: (§1)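 Compound at 0.01 mg/mL final in buffer containing 10% acetonitrile at pH 1.0, 4.5, 6.6, 7.4 or 9.0. Held at 37 °C, sampled at 0, 2, 4, 6, 8, 10, 12 and 24 h. Remaining compound by LC-MS.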

[25] = test system: Raji; experiment: Antitumor activity against human Raji cells xenografted in NOD-SCID nude mouse assessed as tumor growth inhibition at 10 mg/kg/day, po administered 6 days a week for 3 weeks relative to control; assay type: functional
In short: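 Nude mice given 1 × 10^7 Raji cells s.c. in serum-free medium plus basement membrane matrix. Randomized at 100–200 mm3 tumour volume (n = 6 per group). Oral dosing 6 days/week for 3 weeks. Vehicles: 30 mg/kg/d in 5% NMP/95% PEG400, 10 mg/kg/d in 30% PEG300/70% saline. Volume = ab²/2 every 3 days. TGI from treated vs control volume change, initial to final day.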

[26] = Stability of the compound in pH 1 to 7.4 buffer assessed as decrease in compound concentration at 0.01 mg/ml measured up to 24 hrs by LC-MS analysis; assay type: physicochemical; conditions: read-out: Drug degradation; in short: as §1
[27] = Toxicity in NOD-SCID nude mouse xenografted with human Raji cells assessed as body weight loss at 30 mg/kg/day, po administered 6 days a week for 3 weeks and measured every 3 days during compound dosing; assay type: organism-based; conditions: in vivo, 10 mg/kg, in the assay text read “10 mg/kg/day” for “30 mg/kg/day”
[28] = Toxicity in NOD-SCID nude mouse xenografted with human Raji cells assessed as induction of liver damage at 10 mg/kg/day, po administered 6 days a week for 3 weeks and measured post last dose by H and E staining based light microscopic analysis; conditions: in vivo

Sequence of Dihydroorotate dehydrogenase (quinone), mitochondrial (Q02127 whole entry): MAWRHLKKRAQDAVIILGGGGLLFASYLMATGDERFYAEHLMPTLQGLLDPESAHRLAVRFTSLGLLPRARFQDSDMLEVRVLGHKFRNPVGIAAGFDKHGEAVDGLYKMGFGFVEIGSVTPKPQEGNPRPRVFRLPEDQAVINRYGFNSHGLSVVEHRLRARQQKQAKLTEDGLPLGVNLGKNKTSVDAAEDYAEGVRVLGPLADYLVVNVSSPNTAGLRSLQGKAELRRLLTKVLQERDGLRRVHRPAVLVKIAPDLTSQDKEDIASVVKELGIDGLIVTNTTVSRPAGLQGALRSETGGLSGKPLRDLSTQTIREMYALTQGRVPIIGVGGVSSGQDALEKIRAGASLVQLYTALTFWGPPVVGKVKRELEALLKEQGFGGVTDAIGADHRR

`COc1cccc(-c2c(F)cc(-n3nnc4c3C(=O)c3ccccc3C4=O)cc2F)c1` showed an IC50 ([1]; Homo sapiens, HCT-116, 48 h) of 600 nM, a solubility [2] of 21.4 µg/mL (≈ 51.3 µM) and an IC50 ([3]; Homo sapiens, A549, 48 h) of 2250 nM. For the same compound, the IC50 ([4]; Homo sapiens, NAMALVA, 48 h) was 1040 nM, the Activity [5] was 0.5% and the Activity [6] was “Dose-dependent effect”. The Activity [7] was 0.39%, the Activity [8] was 3.58% and the Activity [9] was 91.11%. For the same compound, the Activity [10] was “Dose-dependent effect”, the IC50 ([11]; Homo sapiens, MCF7, 48 h) was greater than 10000 nM and the IC50 ([12]; Homo sapiens, HeLa, 48 h) was greater than 10000 nM. For the same compound, the inhibition [13] was “inactive”, the IC50 ([14]; Homo sapiens, Raji, 48 h) was 480 nM and the Activity [15] was 91.81%. For the same compound, the IC50 [16] was 9 nM, the Activity [17] was 4.24% and the Activity [18] was 90.1%. The Activity [19] was 77.98%, the Activity [20] was 0.36% and the IC50 ([21]; Homo sapiens, K562, 48 h) was 340 nM. The IC50 ([22]; Homo sapiens, A-375, 48 h) was 40 nM and the Activity [23] was 3.43%.
For `Cc1c(-c2ccc(-c3ccccc3F)cc2)nc2ccc(F)cc2c1C(=O)O` [BREQUINAR], the IC50 ([1]; hct-116) was 4120 nM, the solubility [2] was 75.2 µg/mL (≈ 200 µM) and the IC50 ([3]; a549) was 4100 nM. The degraded at 24 h, 0.01 mg/ml [24] was 75.4%, the IC50 ([4]; namalva) was greater than 10000 nM and the Activity [5] was 0.27%. For the same compound, the Activity [7] was 0.41%, the Activity [8] was 2.42% and the Activity [9] was 91.85%. It also gave a TGI [25] of 74%, an IC50 ([11]; mcf7) greater than 10000 nM and an IC50 ([12]; hela) greater than 10000 nM. For the same compound, the IC50 ([14]; raji) was 2290 nM, the Activity [15] was 93.68% and the degraded at 24 h, 0.01 mg/ml [26] was 6.3 to 12.1%. The Activity [27] was “Toxic”, the Activity [17] was 2.48% and the Activity [18] was 92.06%. It also gave an Activity [20] of 0.27%, an IC50 ([21]; k562) of 540 nM and an IC50 ([22]; a-375) of 590 nM. For the same compound, the Activity [28] was “Toxic” and the Activity [23] was 3.56%.
